Laboratory results reported in ChEMBL document CHEMBL4118110, “The identification of inhibitory compounds of Rickettsia prowazekii methionine aminopeptidase for antibacterial applications” (Bioorg Med Chem Lett, 2018).

Assay: Inhibition of Rickettsia prowazekii N-terminal His6-tagged methionine aminopeptidase 1 expressed in Escherichia coli DLB3 Rosetta cells at 10 uM using Met-AMC as substrate preincubated for 1 hr followed by 30 mins incubation after substrate addition measured after 90 mins in presence of MnCl2 by fluorescence assay relative to control
Outline: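 Recombinant R. prowazekii MetAP with Mn(II) as the metal cofactor. Met-AMC substrate; release of free AMC is followed by fluorescence (excitation 360 nm, emission 460 nm). Activity is the slope of fluorescence versus time, compared with an uninhibited control.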

## COc1ccc(O)c(C2=NNC(c3ccc(F)cc3)C2)c1 (stereo unspecified)
  inhibition: 26 to 48%

## Cc1nc2sc(C(=O)O)c(C)c2c(=O)[nH]1
  inhibition: 11 to 18%

## CN(C)Cc1cc(C(=O)O)no1
  inhibition: 2 to 60%

## O=C(O)c1cnc2ccccc2c1O
  inhibition: 13 to 55%

## O=C(CSc1nnc(-c2ccco2)[nH]1)N1CCOCC1
  inhibition: 24 to 40%

## Nc1nnc(SCC(=O)OC2CCCC2)[nH]1
  inhibition: 53 to 59%

## Cc1cccc(CSc2nnc(N)[nH]2)c1
  inhibition: 27 to 46%

## Cc1c(C(=O)O)sc2ncn(C(C)C)c(=O)c12
  inhibition: 5 to 19%

## O=C(O)CC(Sc1nnc[nH]1)c1ccc(Cl)cc1 (stereo unspecified)
  inhibition: 54 to 55%

## Oc1ccccc1-c1nncn1-c1ccccc1
  inhibition: 14 to 46%

## COc1ccc(C=O)cc1OCc1ccc(C(=O)O)o1
  inhibition: 36 to 65%

## CC(C)N1CC(=O)C(c2nc3ccccc3[nH]2)=C1N
  inhibition: 25 to 26%

## CCc1nnc(SCC(=O)OC)[nH]1
  inhibition: 6 to 25%

## O=C(O)c1cc(Br)c(Br)s1
  inhibition: 30 to 64%

## NC(=O)CSc1n[nH]c(-c2ccco2)n1
  inhibition: 1 to 50%

## CCc1n[nH]c(SCc2ccc([N+](=O)[O-])cc2)n1
  inhibition: 1 to 27%

## Nc1cccc2c(-c3cccnc3)n[nH]c12
  inhibition: 16 to 21%

## Cc1c(C(=O)O)sc2ncn(C)c(=O)c12
  inhibition: 9 to 47%

## CC(=O)c1c(Nc2ccc(F)cc2)oc(C)cc1=O
  inhibition: 23 to 58%

## c1ccc(-c2cc[nH]n2)nc1
  inhibition: 2 to 52%

## CCCN1CC(=O)C(c2nc3ccccc3[nH]2)=C1N
  inhibition: 1 to 31%

## O=C(O)c1ccc(Cn2cnc3ccccc32)o1
  inhibition: 9 to 23%

## CCc1ccc(C(=O)CSc2nnc(CC)[nH]2)cc1
  inhibition: 9 to 47%

## Cc1cc(C(=O)O)nn1-c1cccc(Cl)c1
  inhibition: 1 to 22%

## Nc1n[nH]c(SCC(=O)c2cccc([N+](=O)[O-])c2)n1
  inhibition: 8 to 49%

## Cc1ccccc1-c1nnc(C(C)N)o1 (stereo unspecified)
  inhibition: 2 to 39%

## CCOC(=O)CSc1nnc(N)[nH]1
  inhibition: 18 to 34%

## O=Cc1ccc(OCc2ccc(C(=O)O)o2)cc1
  inhibition: 40 to 59%

## O=C(O)c1ccc(COc2ccccc2F)o1
  inhibition: 5 to 46%

## O=C(O)C1CCCN1C(=O)c1ccco1 (stereo unspecified)
  inhibition: 7 to 9%

## O=C(O)c1cc(-c2ccccn2)nc2ccccc12
  inhibition: 37 to 55%

## CC(C)CNC(=O)c1ccc2[nH]c(=O)c(=O)[nH]c2c1
  inhibition: 35 to 44%

## Cc1c(C(=O)O)sc2[nH]c(=S)[nH]c(=O)c12
  inhibition: 45 to 46%

## C=CCn1cnc2sc(C(=O)O)c(C)c2c1=O
  inhibition: 8 to 20%

## CC(C)N(C(=O)CSc1nnc(N)[nH]1)c1ccccc1
  inhibition: 24 to 64%

## COC(=O)CSc1nnc(-c2ccco2)[nH]1
  inhibition: 13 to 27%

## Cc1nnc(SCC(=O)c2cccc3ccccc23)[nH]1
  inhibition: 38 to 67%

## COc1ccccc1OCc1ccc(C(=O)O)o1
  inhibition: 6 to 17%

## CC(=O)Nc1ccc(C(=O)CSc2nnc(C)[nH]2)cc1
  inhibition: 1 to 39%

## Cc1ccc(-c2cc(C(=O)O)nn2C)cc1
  inhibition: 42 to 45%

## Cc1c(C(=O)O)sc2ncn(C3CCCCC3)c(=O)c12
  inhibition: 17 to 26%

## c1ccn2c(C3CCCNC3)nnc2c1 (stereo unspecified)
  inhibition: 2 to 47%

## O=C(O)c1cc(-c2cccnc2)on1
  inhibition: 29 to 33%

## Nc1n[nH]c(SCc2ccccc2Cl)n1
  inhibition: 24 to 34%

## Nc1nnc(SCCCc2ccccc2)[nH]1
  inhibition: 18 to 37%

## Cc1c(C(=O)O)sc2ncn(CC(=O)O)c(=O)c12
  inhibition: 2 to 44%

## c1ccc(-c2nn[nH]n2)nc1
  inhibition: 44 to 56%

## COC(=O)c1ccc(CSc2nnc(N)[nH]2)cc1
  inhibition: 36 to 46%

## O=C(O)c1ccc(S(=O)(=O)c2ccccc2)o1
  inhibition: 18 to 49%

## O=C(O)c1ccc(CSc2ccc(Cl)cc2)o1
  inhibition: 20 to 28%

## CCc1ccc(OCCCSc2nnc(N)[nH]2)cc1
  inhibition: 25 to 31%

## O=C(O)c1cccnc1-c1ncccc1C(=O)O
  inhibition: 13 to 49%

## O=C(O)c1csc(Cc2ccccc2)n1
  inhibition: 1 to 67%

## O=C(O)c1ccc(CSc2nnc[nH]2)o1
  inhibition: 16 to 21%

## Cc1nnc(SCC(=O)c2ccc(C(C)C)cc2)[nH]1
  inhibition: 1 to 41%

## Cc1c(C(=O)O)sc2nc(C)n(C)c(=O)c12
  inhibition: 22 to 34%

## CCCOC(=O)CSc1nnc(N)[nH]1
  inhibition: 15 to 36%

## COc1cccc(-c2nnc(-c3ccccc3N)[nH]2)c1
  inhibition: 1 to 19%

## Nc1n[nH]c(SCc2ccc(Br)cc2)n1
  inhibition: 28 to 36%

## CCCCOC(=O)CSc1nnc(N)[nH]1
  inhibition: 39 to 62%

## Cc1c(C(=O)O)sc2ncn(C3CCCC3)c(=O)c12
  inhibition: 20 to 26%

## O=C(O)c1ccc(COc2ccc3ccc(=O)oc3c2)o1
  inhibition: 14 to 21%

## Cc1ccc(-c2nnc(C(C)N)o2)cc1 (stereo unspecified)
  inhibition: 21 to 49%

## CCc1nnc(SCC(=O)c2ccc(OC)cc2)[nH]1
  inhibition: 1 to 22%

## Nc1n[nH]c(SCCN2C(=O)c3ccccc3C2=O)n1
  inhibition: 45 to 50%

## CN(C)C(=O)CSc1nnc(-c2ccncc2)[nH]1
  inhibition: 21 to 44%

## O=C(CSc1nnc(-c2ccco2)[nH]1)N1CCCCC1
  inhibition: 1 to 48%

## CC(Sc1nnc(N)[nH]1)C(=O)OCc1ccccc1 (stereo unspecified)
  inhibition: 37 to 54%

## Nc1nnc(SCCCOc2ccc(Cl)cc2)[nH]1
  inhibition: 22 to 32%

## COCc1nc(=O)c2c(C)c(C(=O)O)sc2[nH]1
  inhibition: 2 to 48%

## O=c1[nH]c2cc(Cl)ccc2n(Cc2ccccc2)c1=O
  inhibition: 1 to 62%

## Cc1ccc(OCc2ccc(C(=O)O)o2)cc1
  inhibition: 1 to 22%

## O=C(O)c1cc([N+](=O)[O-])c(Cl)s1
  inhibition: 7 to 63%

## Nc1nnc(SCC(=O)OCCOc2ccccc2)[nH]1
  inhibition: 47 to 56%

## O=C(O)c1c(-c2ccccc2)c(-c2ccccc2)n[nH]c1=O
  inhibition: 33 to 71%

## c1ccc2[nH]c(C3CCCN3)nc2c1 (stereo unspecified)
  inhibition: 6 to 23%

## Cc1nc(-c2ccccn2)sc1C(=O)N1CCCCC1
  inhibition: 15 to 20%

## CCc1nnc(SCC(=O)c2ccc(C)cc2)[nH]1
  inhibition: 11 to 14%

## Nc1ccccc1-c1nnc2n1CCCCC2
  inhibition: 5 to 46%

## Cc1ccc(C2NC(C(=O)O)CS2)cc1 (stereo unspecified)
  inhibition: 1 to 74%

## C1=C(c2ccccc2)Nc2ncnn2C1c1ccco1 (stereo unspecified)
  inhibition: 23 to 32%

## Nc1nnc(SCc2ccc(F)cc2)[nH]1
  inhibition: 1 to 18%

## Cc1nnc(SCC(=O)N2CCCc3ccccc32)[nH]1
  inhibition: 43 to 44%

## Cc1n[nH]c(SCC(=O)NCCc2ccccc2)n1
  inhibition: 1 to 18%

## CC(=O)c1c(C(=O)O)nn(-c2ccc(Cl)cc2)c1C
  inhibition: 17 to 20%

## O=C(O)c1cc(=O)c2ccccc2[nH]1
  inhibition: 7 to 59%

## Nc1n[nH]c(SCc2c(Cl)cccc2Cl)n1
  inhibition: 5 to 17%

## Cc1cc(C)c(C(=O)O)c(O)n1
  inhibition: 44 to 52%

## CCc1n[nH]c(SCC(=O)c2ccc(C)c(C)c2)n1
  inhibition: 5 to 38%

## COc1ccc(OCc2ccc(C(=O)O)o2)cc1
  inhibition: 1 to 37%

## Cc1cccn2c(=O)c3cc(C(=O)O)sc3nc12
  inhibition: 31 to 36%

## Cc1nc(C(=O)O)c(-c2ccccc2F)s1
  inhibition: 26 to 31%

## Nc1ccccc1-c1nc(-c2ccc(F)cc2)no1
  inhibition: 1 to 44%

## NNC(=O)COc1cccc(Br)c1
  inhibition: 1 to 45%

## CCn1nc(C(=O)O)c2ccccc2c1=O
  inhibition: 19 to 26%

## N#Cc1ccccc1CSc1nnc(N)[nH]1
  inhibition: 27 to 28%

## COc1cc(C=O)ccc1OCc1ccc(C(=O)O)o1
  inhibition: 36 to 53%

## CCCCCCSc1nnc(N)[nH]1
  inhibition: 1 to 3%

## O=C(Nc1ccccc1)C(=O)Nc1ccccc1
  inhibition: 2 to 39%

## O=C(O)c1cnccn1
  inhibition: 42 to 45%

## O=C(O)C1=NN(c2ccccc2)C(=O)CC1
  inhibition: 14 to 39%

## O=C(O)c1ccc(S(=O)(=O)c2ccccc2)s1
  inhibition: 29 to 65%

## Cc1ccc(S(=O)(=O)c2ccc(C(=O)O)s2)cc1
  inhibition: 10 to 67%

## NNC(=O)C(=O)Nc1ccccc1C(=O)O
  inhibition: 11 to 63%

## CC(C)c1ccc2nc(-c3ccccn3)cc(C(=O)O)c2c1
  inhibition: 18 to 56%

## COc1ccc(C(=O)CSc2nnc[nH]2)cc1C
  inhibition: 1 to 48%

## CCc1nnc(SCC(=O)c2ccccc2)[nH]1
  inhibition: 1 to 40%

## N#Cc1cccc(NCc2ccc(O)c3ncccc23)c1
  inhibition: 1 to 5%

## COc1ccccc1C1CC(c2cc(F)ccc2O)=NN1 (stereo unspecified)
  inhibition: 1 to 57%

## Cc1nnc(SCC(=O)c2ccc(C)c(C)c2)[nH]1
  inhibition: 10 to 24%

## NNC(=O)c1ccc(-c2ccc(Cl)cc2)o1
  inhibition: 10 to 41%

## O=C1CCC(c2ccccc2O)=NN1
  inhibition: 51 to 54%

## Nc1[nH]n(-c2ccccc2)c(=O)c1C1=NCCCCC1
  inhibition: 2 to 35%

## COc1ccc(Cl)cc1-c1nnc(S)[nH]1
  inhibition: 20 to 65%

## Nc1cccc(-c2cnc(-c3ccccn3)s2)c1
  inhibition: 30 to 36%

## CC(Sc1nnc(N)[nH]1)C(=O)OC1CCCCC1 (stereo unspecified)
  inhibition: 46 to 54%

## Cc1cccc(OCc2ccc(C(=O)O)o2)c1
  inhibition: 1 to 33%

## c1ccc(CSc2n[nH]c(-c3ccco3)n2)cc1
  inhibition: 13 to 16%

## Cc1c(C(=O)O)sc2ncn(CC3CCCO3)c(=O)c12 (stereo unspecified)
  inhibition: 10 to 24%

## Nc1ccncc1-c1ccc(C(=O)O)s1
  inhibition: 12 to 58%

## CCn1cnc2sc(C(=O)O)c(C)c2c1=O
  inhibition: 7 to 47%

## Cc1ccc(S(=O)(=O)Cc2ccc(C(=O)O)o2)cc1
  inhibition: 12 to 25%

## COc1cccc(C(=O)Nc2ccsc2C(=O)O)c1
  inhibition: 1 to 32%

## CCCCCn1cnc2sc(C(=O)O)c(C)c2c1=O
  inhibition: 34 to 57%

## COCCn1cnc2sc(C(=O)O)c(C)c2c1=O
  inhibition: 20 to 24%

## Nc1n[nH]c(SCC(=O)c2cc3ccccc3o2)n1
  inhibition: 21 to 28%

## Nc1ccc(C(=O)c2ccccc2)cc1N
  inhibition: 10 to 39%

## O=C(O)c1ccc(-c2ccc(Cl)c(Cl)c2)o1
  inhibition: 46 to 51%

## Cc1ccc(C(=O)NN)cc1
  inhibition: 1 to 34%

## COc1ccccc1-c1cc(C(=O)O)no1
  inhibition: 33 to 48%

## Sc1n[nH]c(-c2csc3c2CCCC3)n1
  inhibition: 45 to 49%

## Oc1ccc(Br)cc1-c1nnco1
  inhibition: 1 to 14%

## Nc1n[nH]c(SCCOc2ccccc2)n1
  inhibition: 28 to 29%

## Nc1nnc(SCC(=O)OCCCc2ccccc2)[nH]1
  inhibition: 44 to 62%

## S=c1nc(-c2ccccn2)cc[nH]1
  inhibition: 32 to 75%

## O=C(O)c1cscn1
  inhibition: 35 to 41%

## Cc1ccc(OCCCSc2n[nH]c(N)n2)cc1
  inhibition: 42 to 51%

## CC(C)(C)c1ccc(OCCSc2nnc(N)[nH]2)cc1
  inhibition: 25 to 28%

## CCN1CCN(Cc2ccc(O)c3ncccc23)CC1
  inhibition: 20 to 39%

## CCSc1nnc([C@@H]2CCCN2)o1
  inhibition: 1 to 34%

## Cc1cc(O)c2c(c1Cl)C(=O)C=CC2=O
  inhibition: 31 to 66%
